Measured values reported in ChEMBL document CHEMBL4609978, “Synthesis and evaluation of 2'-dihalo ribonucleotide prodrugs with activity against hepatitis C virus” (Bioorg Med Chem, 2020).

Experiments:
[1] = system: Hepatitis C virus; assay: Antiviral activity against HCV genotype 1a H77 infected in human HuH7 replicon cells assessed as inhibition of viral replication after 3 days by luciferase reporter gene assay; assay type: functional, organism-based, Hepacivirus hominis; conditions: subtype 1a H77, Huh-7, 72 h
In short: (§1)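 Stable subgenomic replicon cell lines (genotype 1a-H77 or 1b-Con1) carrying a luciferase reporter; compounds added in DMEM with 5% FBS, cells incubated 3 days with or without compound, then lysed and luciferase activity read; EC50 from nonlinear regression fit to 4-parameter logistic equation.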

[2] = system: Hepatitis C virus; assay: Antiviral activity against HCV genotype 1b Con1 infected in human HuH7 replicon cells assessed as inhibition of viral replication after 3 days by luciferase reporter gene assay; assay type: functional, organism-based, Hepacivirus hominis; conditions: subtype 1b Con1, Huh-7, 72 h; in short: as §1
[3] = Prodrug conversion in Beagle dog liver assessed as nucleotide triphosphate level at 5 mg/kg, po administered as single dose measured after 4 hrs by LC-MS/MS analysis; assay type: ADME, organism-based, Canis lupus familiaris; conditions: in vivo
[4] = Prodrug conversion in Beagle dog liver assessed as nucleotide triphosphate level at 5 mg/kg, po co-dosed with 5 mg/kg sofosbuvir measured after 4 hrs by LC-MS/MS analysis; assay type: ADME, organism-based, Canis lupus familiaris; conditions: in vivo
In short: (§2)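 Beagle dogs (3 per time point) given single oral prodrug 5 mg/kg in EtOH:PEG-400:Phosal 53 MCT (10:30:60, w/w), cassette-dosed with sofosbuvir 5 mg/kg as internal standard; liver biopsies at 4 or 24 h, flash frozen, triphosphate measured by LC-MS/MS.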

[5] = Prodrug conversion in Beagle dog liver assessed as nucleotide triphosphate level at 5 mg/kg, po administered as single dose measured after 24 hrs by LC-MS/MS analysis; assay type: ADME, organism-based, Canis lupus familiaris; conditions: in vivo
[6] = Prodrug conversion in Beagle dog liver assessed as nucleotide triphosphate level at 5 mg/kg, po co-dosed with 5 mg/kg sofosbuvir measured after 24 hrs by LC-MS/MS analysis; assay type: ADME, organism-based, Canis lupus familiaris; conditions: in vivo; in short: as §2
[7] = Prodrug conversion in human primary hepatocytes assessed as nucleotide triphosphate level at 100 uM incubated for 4 hrs followed by compound wash-out for 20 hrs and measured following 4 hrs incubation period by LC-MS/MS analysis; assay type: ADME, cell-based, Hepatocyte
In short: (§3)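 Cryopreserved primary human hepatocytes plated ~55,000 viable cells/well on collagen, medium changed after 4–6 h to Williams E maintenance medium with Geltrex 0.35 mg/mL, overnight at 37 °C; prodrug 100 µM for 4 h, then washed; second plate held a further 20 h drug-free; cells washed with ice-cold HBSS, triphosphate measured by LC-MS/MS at 4 or 24 h.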

[8] = Prodrug conversion in human primary hepatocytes assessed as nucleotide triphosphate level at 100 uM incubated for 4 hrs and followed by compound washout for 20 hrs and measured following 24 hrs incubation period by LC-MS/MS analysis; assay type: ADME, cell-based, Hepatocyte; in short: as §3
[9] = system: Hepatitis C virus; assay: Antiviral activity against HCV genotype 1b Con1 over expressing CES1 infected in human HuH7 replicon cells assessed as inhibition of viral replication after 3 days by luciferase reporter gene assay; assay type: functional, organism-based, Hepacivirus hominis; conditions: subtype 1b Con1, Huh-7, 72 h
[10] = Distribution coefficient, logD of compound by HT-LCMS analysis; assay type: physicochemical; conditions: octanol/water
[11] = Aqueous solubility of compound in pH 7.4 phosphate buffer; assay type: physicochemical
[12] = Prodrug conversion in Beagle dog liver assessed as nucleotide triphosphate level at 5 mg/kg, po qd for 4 days and measured at 24 hrs post-last dose by LC-MS/MS analysis; assay type: ADME, organism-based, Canis lupus familiaris; conditions: in vivo
[13] = Prodrug conversion in Beagle dog liver assessed as nucleotide triphosphate level at 5 mg/kg, po qd for 4 days co-dosed with 5 mg/kg sofosbuvir and measured at 24 hrs post-last dose by LC-MS/MS analysis; assay type: ADME, organism-based, Canis lupus familiaris; conditions: in vivo
In short: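 Beagle dogs (3 per time point) dosed orally once daily for 4 days with prodrug (1 or 5 mg/kg) in EtOH:PEG-400:Phosal 53 MCT (10:30:60, w/w) together with sofosbuvir 5 mg/kg; liver biopsy 24 h after final dose, flash frozen, triphosphate by LC-MS/MS.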

[14] = Stability in dog plasma assessed as parent compound remaining after 4 hrs; assay type: ADME, cell-free, Canis lupus familiaris; conditions: read-out: Stability
In short: (§4)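 Prodrug incubated 4 h at 37 °C in dog or human plasma; result given as percent parent remaining.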

[15] = Stability in human plasma assessed as parent compound remaining after 4 hrs; assay type: ADME, cell-free; conditions: read-out: Stability; in short: as §4
[16] = Unbound drug level in dog plasma; assay type: ADME, cell-free, Canis lupus familiaris
[17] = Unbound drug level in human plasma; assay type: ADME, cell-free
[18] = Intrinsic clearance in dog hepatocytes; assay type: ADME, cell-based, Canis lupus familiaris, Hepatocyte; conditions: read-out: CLH (converted)
[19] = Intrinsic clearance in human hepatocytes; assay type: ADME, cell-based, Hepatocyte; conditions: read-out: CLH (converted)
[20] = Cytotoxicity against human HuH7 cells assessed as reduction in cell viability; assay type: cell-based, Huh-7; conditions: read-out: TD50 (the source's name)
[21] = system: Hepatitis C virus; assay: Antiviral activity against HCV genotype 1b Con1 expressing wild type NS5B infected in human HuH7 replicon cells assessed as inhibition of viral replication after 4 days by luciferase reporter gene based assay; assay type: functional, organism-based, Hepacivirus hominis; conditions: subtype 1b Con1, Huh-7, 96 h
[22] = system: Hepatitis C virus; assay: Antiviral activity against HCV genotype 1b Con1 expressing NS5B S282T mutant infected in human HuH7 replicon cells assessed as inhibition of viral replication after 4 days by luciferase reporter gene based assay; assay type: functional, organism-based, Hepacivirus hominis; conditions: subtype 1b Con1, Huh-7, 96 h
[23] = system: Hepatitis C virus; assay: Antiviral activity against HCV genotype 2a expressing wild type NS5B infected in human HuH7 replicon cells assessed as inhibition of viral replication after 4 days by luciferase reporter gene based assay; assay type: functional, organism-based, Hepacivirus hominis; conditions: subtype 2a, Huh-7, 96 h
[24] = system: Hepatitis C virus; assay: Antiviral activity against HCV genotype 2a expressing NS5B S282T mutant infected in human HuH7 replicon cells assessed as inhibition of viral replication after 4 days by luciferase reporter gene based assay; assay type: functional, organism-based, Hepacivirus hominis; conditions: subtype 2a, Huh-7, 96 h
[25] = system: Hepatitis C virus; assay: Antiviral activity against HCV genotype 3a expressing wild type NS5B infected in human HuH7 replicon cells assessed as inhibition of viral replication after 4 days by luciferase reporter gene based assay; assay type: functional, organism-based, Hepacivirus hominis; conditions: subtype 3a, Huh-7, 96 h
[26] = system: Hepatitis C virus; assay: Antiviral activity against HCV genotype 3a expressing NS5B S282T mutant infected in human HuH7 replicon cells assessed as inhibition of viral replication after 4 days by luciferase reporter gene based assay; assay type: functional, organism-based, Hepacivirus hominis; conditions: subtype 3a, Huh-7, 96 h
[27] = system: Hepatitis C virus; assay: Antiviral activity against HCV genotype 4a expressing wild type NS5B infected in human HuH7 replicon cells assessed as inhibition of viral replication after 4 days by luciferase reporter gene based assay; assay type: functional, organism-based, Hepacivirus hominis; conditions: subtype 4a, Huh-7, 96 h
[28] = system: Hepatitis C virus; assay: Antiviral activity against HCV genotype 6a expressing wild type NS5B infected in human HuH7 replicon cells assessed as inhibition of viral replication after 4 days by luciferase reporter gene based assay; assay type: functional, organism-based, Hepacivirus hominis; conditions: subtype 6a, Huh-7, 96 h
[29] = system: Hepatitis C virus; assay: Potency index, ratio of sofosbuvir EC50 to compound EC50 for HCV genotype 1a H77 infected in human HuH7 replicon cells assessed as inhibition of viral replication after 3 days by luciferase reporter gene assay; assay type: functional, Hepacivirus hominis, subtype 1a H77, Huh-7
In short: (§5)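 Stable subgenomic luciferase-reporter replicon Huh-7 lines, genotype 1a-H77 or 1b-Con1. Test compound and sofosbuvir comparator each run in DMEM with 5% FBS for 3 days. Cells lysed and luciferase activity read. EC50 obtained by nonlinear regression to a 4-parameter logistic equation. Index is sofosbuvir EC50 divided by compound EC50, both from this assay.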

[30] = system: Hepatitis C virus; assay: Potency index, ratio of sofosbuvir EC50 to compound EC50 for HCV genotype 1b Con1 infected in human HuH7 replicon cells assessed as inhibition of viral replication after 3 days by luciferase reporter gene assay; assay type: functional, Hepacivirus hominis, subtype 1b Con1, Huh-7; in short: as §5

Row | SMILES | EC50 [1] [nM] | EC50 [2] [nM] | Drug metabolism [3] [µM] | Drug metabolism [4] [µM] | Drug metabolism [5] [µM] | Drug metabolism [6] [µM] | Drug metabolism [7] [µM] | Drug metabolism [8] [µM] | EC50 [9] [nM] | logD [10] | solubility [11] [µM] | remaining at 4 h [14] [%] | remaining at 4 h [15] [%] | fraction unbound [16] | CC50 [20] [nM] | further results
1 | CC(C)OC(=O)[C@H](C)N[P@@](=O)(OC[C@H]1O[C@@H](n2ccc(=O)[nH]c2=O)[C@](Cl)(Br)[C@@H]1O)Oc1ccccc1 | 412 | 515 | 0.143 | 1.76 | 0.036 | 1.26 | 102 | 24 | 218 | 3.21 | > 200 | – | – | – | – | –
2 | CCOC(=O)C(C)(C)N[P@@](=O)(OC[C@H]1O[C@@H](n2ccc(=O)[nH]c2=O)[C@](Cl)(Br)[C@@H]1O)Oc1ccccc1 | 2720 | 2560 | 7.21 | 5.35 | 2.64 | 4.03 | – | – | – | 3.07 | > 200 | 100 | 92 | 0.187 | – | Drug metabolism [12]: 1.43 µM; Drug metabolism [13]: 6.05 µM; fraction unbound [17]: 0.31; CLint scaled [18]: 98.3 mL/min/kg; CLint scaled [19]: 155 mL/min/kg
3 | CC(C)OC(=O)[C@H](C)N[P@](=O)(OC[C@H]1O[C@@H](n2ccc(=O)[nH]c2=O)C(F)(F)[C@@H]1O)Oc1ccccc1 | 226 | 286 | – | – | – | – | – | – | – | – | – | – | – | – | 384 | –
4 | CC(C)OC(=O)[C@H](C)N[P@](=O)(OC[C@H]1O[C@@H](n2ccc(=O)[nH]c2=O)[C@](F)(Br)[C@@H]1O)Oc1ccccc1 | 3030 | 2500 | – | – | – | – | – | – | – | – | – | – | – | – | 26500 | –
5 | CC(C)OC(=O)[C@H](C)N[P@](=O)(OC[C@H]1O[C@@H](n2ccc(=O)[nH]c2=O)[C@@](Cl)(Br)[C@@H]1O)Oc1ccccc1 | 200 | 258 | – | – | – | – | – | – | – | – | – | – | – | – | > 100000 | –
6 | CC(C)OC(=O)[C@H](C)N[P@](=O)(OC[C@H]1O[C@@H](n2ccc(=O)[nH]c2=O)[C@@](F)(Br)[C@@H]1O)Oc1ccccc1 | 56 | 87 to 95 | 11.5 | 7.39 | 6.61 | 8.87 | 192 | 91 | 56 | 3.07 | > 200 | 86 | 100 | 0.367 | > 100000 | EC50 [21]: 15.2 nM; EC50 [22]: 134 nM; EC50 [23]: 189 nM; EC50 [24]: 308 nM; EC50 [25]: 12.7 nM; EC50 [26]: 75.3 nM; EC50 [27]: 25.7 nM; EC50 [28]: 14.5 nM; fraction unbound [17]: 0.43; CLint scaled [19]: 257 mL/min/kg; Ratio EC50 [29]: 2 - 3; Ratio EC50 [30]: 2 - 3
7 | CC(C)OC(=O)[C@H](C)N[P@](=O)(OC[C@H]1O[C@@H](n2ccc(=O)[nH]c2=O)C(C)(C)C1O)Oc1ccccc1 (single isomer, unassigned) | 5630 | 4750 | – | – | – | – | – | – | – | – | – | – | – | – | 31600 | –
8 | CC(C)OC(=O)[C@H](C)N[P@](=O)(OC[C@H]1O[C@@H](n2ccc(=O)[nH]c2=O)[C@](C)(F)[C@@H]1O)Oc1ccccc1 [SOFOSBUVIR] | 155 to 168 | 188 to 230 | – | – | – | – | 97 | 122 | 53 | – | > 200 | 93 | 96 | 0.323 | > 100000 | EC50 [21]: 62 nM; EC50 [22]: 638 nM; EC50 [23]: 681 nM; EC50 [24]: 1000 nM; EC50 [25]: 75.1 nM; EC50 [26]: 330 nM; EC50 [27]: 78.5 nM; EC50 [28]: 86.7 nM; Fu [17]: 0.563; CLint scaled [18]: 40 mL/min/kg
